Reference: ChEMBL document CHEMBL1124186, “Synthesis and evaluation of tylosin-related macrolides modified at the aldehyde function: a new series of orally effective antibiotics” (1988)
Converted amounts (≈) assume the structure as drawn.

What was measured:
[1] = test system: Enterococcus faecium; experiment: In vitro antimicrobial activity against Streptococcus faecium X66; assay type: functional, streptococcus fae-cium
[2] = test system: Streptococcus pyogenes; experiment: In vivo effective dose against experimental infections in rodent caused by Streptococcus pyogenes C203 when administered orally; assay type: functional; conditions: po
[3] = test system: Streptococcus pneumoniae; experiment: In vitro antimicrobial activity against Streptococcus pneumoniae; assay type: functional
[4] = test system: Staphylococcus aureus; experiment: In vitro antimicrobial activity against Staphylococcus aureus X1; assay type: functional
[5] = test system: Haemophilus influenzae; experiment: In vitro antimicrobial activity against Haemophilus influenzae.; assay type: functional
[6] = test system: Streptococcus pyogenes; experiment: Effective dose against Streptococcus pyogenes C203 when administered sc; assay type: functional
Outline: (§1)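 Mouse protection test: infected mice were dosed twice, at 1 and 5 h postinfection, either subcutaneously or orally. […] The result is expressed as ED50 in mg/kg × 2.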

[7] = test system: Streptococcus pyogenes; experiment: Antimicrobial activity against Streptococcus pyogenes C203; assay type: functional
[8] = test system: Streptococcus pyogenes; experiment: In vitro antimicrobial activity against Streptococcus pyogenes C203; assay type: functional
[9] = test system: Staphylococcus epidermidis; experiment: In vitro antimicrobial activity against Staphylococcus epidermidis EPI1; assay type: functional
[10] = test system: Streptococcus pyogenes; experiment: In vivo effective dose against experimental infections in rodent caused by Streptococcus pyogenes C203 when administered sc; assay type: functional
[11] = test system: Streptococcus pyogenes; experiment: Effective dose against Streptococcus pyogenes C203 when administered orally; assay type: functional; conditions: po; outline: as §1
[12] = test system: Streptococcus pneumoniae; experiment: In vivo effective dose against experimental infections in mice Strep. pneumoniae park when administered sc; assay type: functional
[13] = test system: Rattus norvegicus; experiment: Peripheral plasma levels in rats after oral administration of 100 mg/kg dose for 4 hr; assay type: functional, organism-based; set-up: dose 100 mg/kg
Outline: (§2)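 Rats received 100 mg/kg orally and were sampled for peripheral plasma. Concentrations were measured by Micrococcus luteus agar-diffusion microbiological assay in Antibiotic Medium 1, with zone sizes converted using the standard curve for the appropriate compound. Each value is the average of three rats per time point.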

[14] = test system: Mus musculus; experiment: Peripheral plasma levels in mice after oral administration of 100 mg/kg dose for 0.5 hr; assay type: functional, organism-based; set-up: dose 100 mg/kg
Outline: (§3)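 Mice were given the compound orally and sampled for peripheral plasma at each time point. Plasma was assayed microbiologically against Micrococcus luteus seeded in Antibiotic Medium 1. Inhibition zone sizes were read, and concentrations were calculated from each compound's own standard curve. Each value is the mean of five mice per time point.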

[15] = test system: Rattus norvegicus; experiment: Peripheral plasma levels in rats after oral administration of 100 mg/kg dose for 0.25 hr; assay type: functional, organism-based; set-up: dose 100 mg/kg; outline: as §2
[16] = test system: Mus musculus; experiment: Peripheral plasma levels in mice after oral administration of 100 mg/kg dose for 1 hr; assay type: functional, organism-based; set-up: dose 100 mg/kg; outline: as §3
[17] = test system: Rattus norvegicus; experiment: Peripheral plasma levels in rats after oral administration of 100 mg/kg dose for 2 hr; assay type: functional, organism-based; set-up: dose 100 mg/kg; outline: as §2
[18] = test system: Staphylococcus aureus; experiment: In vivo effective dose against experimental infections in mice Staphylococcus aureus X1 when administered orally; assay type: functional; conditions: po
[19] = test system: Rattus norvegicus; experiment: Peripheral plasma levels in rats after oral administration of 100 mg/kg dose for 0.5 hr; assay type: functional, organism-based; set-up: dose 100 mg/kg; outline: as §2
[20] = test system: Streptococcus pneumoniae; experiment: In vivo effective dose against experimental infections in mice Strep. pneumoniae park when administered orally; assay type: functional; conditions: po
[21] = test system: Mus musculus; experiment: Peripheral plasma levels in mice after oral administration of 100 mg/kg dose for 2 hr; assay type: functional, organism-based; set-up: dose 100 mg/kg; outline: as §3
[22] = test system: Staphylococcus aureus; experiment: In vivo effective dose against experimental infections in mice Staphylococcus aureus X1 when administered sc; assay type: functional
[23] = test system: Rattus norvegicus; experiment: Peripheral plasma levels in rats after oral administration of 100 mg/kg dose for 1 hr; assay type: functional, organism-based; set-up: dose 100 mg/kg; outline: as §2

SMILES | MIC [1] [µg/mL] | ED50 [2] [mg/kg] | MIC [3] [µg/mL] | MIC [4] [µg/mL] | MIC [5] [µg/mL] | MIC [8] [µg/mL] | MIC [9] [µg/mL] | ED50 [10] [mg/kg] | further results
CC[C@H]1OC(=O)C[C@@H](O)[C@H](C)[C@@H](O[C@@H]2O[C@H](C)[C@@H](O)[C@H](N(C)C)[C@H]2O)[C@@H](C)C[C@@H](C)C(=O)/C=C/C(C)=C/[C@@H]1CO | 4 (≈ 7.02 µM) | 121 | 4 (≈ 7.02 µM) | 4 (≈ 7.02 µM) | 4 (≈ 7.02 µM) | 4 (≈ 7.02 µM) | 2 (≈ 3.51 µM) | > 30 | ED50 [6]: > 30 mg/kg; MIC [7]: 4 µg/mL (≈ 7.02 µM); ED50 [11]: 121 mg/kg
CC[C@H]1OC(=O)C[C@@H](O)[C@H](C)[C@@H](O[C@@H]2O[C@H](C)[C@@H](O)[C@H](N(C)C)[C@H]2O)[C@@H](CCN2CCCCCCC2)C[C@@H](C)C(=O)/C=C/C(C)=C/[C@@H]1CO[C@@H]1O[C@H](C)[C@@H](O)[C@@H](OC)[C@H]1OC | 4 (≈ 4.6 µM) | 20 | 0.25 (≈ 0.288 µM) | 0.5 (≈ 0.575 µM) | 8 (≈ 9.2 µM) | 0.25 (≈ 0.288 µM) | 0.5 (≈ 0.575 µM) | 0.9 | ED50 [12]: > 20 mg/kg; Concentration [13]: 0.2 µg/mL; Concentration [14]: 0.1 µg/mL; Concentration [15]: 0.3 µg/mL; Concentration [16]: 0.1 µg/mL; Concentration [17]: 1.1 µg/mL; ED50 [18]: 25 mg/kg; Concentration [19]: 0.4 µg/mL; ED50 [20]: > 50 mg/kg; Concentration [21]: 0.1 µg/mL; ED50 [22]: 2 mg/kg; Concentration [23]: 0.2 µg/mL
